From ChEMBL document CHEMBL1926556, “Synthesis and biological activities of 2-[(heteroaryl)methyl]imidazolines” (Bioorg Med Chem, 2012)
Activity calls are given as the source filed them. The calls are words filed in the database; no cut-off is given here.

Tests used:
[1] = target: T1, Adrenergic receptor alpha-1 (Rattus norvegicus, UniProt P15823+P23944+P43140); test: Displacement of [3H]prazosin from adrenoceptor alpha1 in Sprague-Dawley rat brain after 45 mins by scintillation counting
T1 sequence (P15823 whole entry): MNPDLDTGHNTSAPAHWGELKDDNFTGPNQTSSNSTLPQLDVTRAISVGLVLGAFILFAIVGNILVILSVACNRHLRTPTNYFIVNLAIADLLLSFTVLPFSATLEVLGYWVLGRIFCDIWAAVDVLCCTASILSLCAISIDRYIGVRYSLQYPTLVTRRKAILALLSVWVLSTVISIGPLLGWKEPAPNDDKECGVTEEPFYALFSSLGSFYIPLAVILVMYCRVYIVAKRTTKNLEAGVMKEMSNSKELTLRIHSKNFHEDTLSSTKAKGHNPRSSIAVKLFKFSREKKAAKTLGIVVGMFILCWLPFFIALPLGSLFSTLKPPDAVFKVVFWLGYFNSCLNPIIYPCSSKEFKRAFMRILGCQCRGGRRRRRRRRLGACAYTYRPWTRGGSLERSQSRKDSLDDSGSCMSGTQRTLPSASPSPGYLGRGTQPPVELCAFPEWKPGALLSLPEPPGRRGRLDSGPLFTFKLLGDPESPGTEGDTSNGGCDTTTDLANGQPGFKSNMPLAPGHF
T1 sequence (P23944 whole entry): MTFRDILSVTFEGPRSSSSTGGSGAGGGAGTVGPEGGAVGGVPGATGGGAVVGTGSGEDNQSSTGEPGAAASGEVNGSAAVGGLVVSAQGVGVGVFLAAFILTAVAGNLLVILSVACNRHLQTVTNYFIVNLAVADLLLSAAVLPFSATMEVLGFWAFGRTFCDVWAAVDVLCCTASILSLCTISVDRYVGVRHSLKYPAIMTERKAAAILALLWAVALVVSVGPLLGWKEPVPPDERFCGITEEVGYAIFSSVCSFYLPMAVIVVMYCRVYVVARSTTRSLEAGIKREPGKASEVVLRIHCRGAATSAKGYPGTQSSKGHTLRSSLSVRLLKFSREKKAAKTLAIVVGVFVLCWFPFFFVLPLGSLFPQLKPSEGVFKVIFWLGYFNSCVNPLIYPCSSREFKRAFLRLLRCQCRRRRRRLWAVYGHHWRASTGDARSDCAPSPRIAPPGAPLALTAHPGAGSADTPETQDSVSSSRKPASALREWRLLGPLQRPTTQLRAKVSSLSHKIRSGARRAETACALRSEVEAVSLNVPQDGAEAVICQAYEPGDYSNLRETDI
T1 sequence (P43140 whole entry): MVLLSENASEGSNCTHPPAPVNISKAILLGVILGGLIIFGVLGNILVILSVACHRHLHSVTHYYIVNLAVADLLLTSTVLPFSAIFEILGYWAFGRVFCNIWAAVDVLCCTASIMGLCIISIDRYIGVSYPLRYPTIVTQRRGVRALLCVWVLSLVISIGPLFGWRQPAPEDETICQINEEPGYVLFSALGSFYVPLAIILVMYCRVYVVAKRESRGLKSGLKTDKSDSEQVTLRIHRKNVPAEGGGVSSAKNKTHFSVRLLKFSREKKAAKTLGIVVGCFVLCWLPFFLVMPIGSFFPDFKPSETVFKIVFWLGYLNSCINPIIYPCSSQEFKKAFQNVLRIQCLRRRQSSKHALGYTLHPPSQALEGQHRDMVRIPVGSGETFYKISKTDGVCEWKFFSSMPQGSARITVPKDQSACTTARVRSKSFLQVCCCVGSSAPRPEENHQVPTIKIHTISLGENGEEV
Method in brief: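 Crude P2 membranes from male Sprague–Dawley rat brain (250–280 g), 0.2–0.3 mg protein. Radioligand 1 nM: [3H]2BFI for I2, [3H]prazosin for α1, [3H]RX821002 for α2. Non-specific binding defined by 10 µM BU224 (I2), 10 µM phenylephrine (α1) or 10 µM rauwolscine (α2). 11 concentrations from 0.01 nM to 100 µM, triplicate, 45 min at RT. Filtration and scintillation counting; Ki by Cheng–Prusoff.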

Rattus norvegicus [2] = test: Antihypertensive activity in Wistar rat assessed as inhibition of methoxamine-induced change in blood pressure at 0.1 mg/kg, iv administered 10 mins after methoxamine challenge; assay type: functional
Method in brief: (§1)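 Male Wistar rats (200–290 g) anaesthetized with i.p. thiopental 70 mg/kg, maintained by thiopental infusion, 36–37 °C. Carotid catheter for BP/HR, jugular line for infusion. Methoxamine i.v. infusion 10 or 20 µg/kg/min began 10 min before 0.1 mg/kg i.v. bolus. Readout is ΔMAP or ΔHR from time 0. Five to seven rats per group; repeated-measures ANOVA.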

Rattus norvegicus [3] = test: Antihypertensive activity in Wistar rat assessed as inhibition of methoxamine-induced change in blood pressure at 0.1 mg/kg, iv administered 10 mins after 20 ug/kg/min methoxamine challenge; assay type: functional, organism-based; set-up: dose 0.1 mg/kg; method in brief: as §1
Rattus norvegicus [4] = test: Antihypertensive activity in Wistar rat assessed as inhibition of methoxamine-induced change in heart rate at 0.1 mg/kg, iv co-administered with 10 ug/kg/min methoxamine challenge; assay type: functional, organism-based; set-up: dose 0.1 mg/kg; method in brief: as §1
Rattus norvegicus [5] = test: Antihypertensive activity in Wistar rat assessed as inhibition of methoxamine-induced change in heart rate at 0.1 mg/kg, iv co-administered with 20 ug/kg/min methoxamine challenge; assay type: functional, organism-based; set-up: dose 0.1 mg/kg; method in brief: as §1
Rattus norvegicus [6] = test: Anxiolytic activity in Sprague-Dawley rat assessed as loss of righting reflex at 100 ug/kg, ip measured after 30 mins; assay type: functional, organism-based
Method in brief: (§2)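 Male Sprague–Dawley rats (250–270 g) were handled by the experimenter one day before testing. Compound was dissolved in sterile saline and given i.p. If no loss of righting reflex occurred after 5 min, the dose was repeated, up to 2000 µg/kg cumulative. Animals were watched for righting reflex, locomotion, motor coordination and behaviour. Righting reflex was scored at 30 min.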

Rattus norvegicus [7] = test: Anxiolytic activity in Sprague-Dawley rat assessed as loss of righting reflex at 500 ug/kg, ip measured after 30 mins; assay type: functional, organism-based; method in brief: as §2
Rattus norvegicus [8] = test: Anxiolytic activity in Sprague-Dawley rat assessed as loss of righting reflex at 1000 ug/kg, ip measured after 30 mins; assay type: functional, organism-based; method in brief: as §2
Rattus norvegicus [9] = test: Anxiolytic activity in Sprague-Dawley rat assessed as loss of righting reflex at 2000 ug/kg, ip measured after 30 mins; assay type: functional, organism-based; method in brief: as §2
Rattus norvegicus [10] = test: Toxicity in Sprague-Dawley rat assessed as loss of spontaneous locomotory activity at 10 to 2000 ug/kg, ip measured within 5 to 8 mins; assay type: organism-based; conditions: in vivo; method in brief: as §2
Rattus norvegicus [11] = test: Toxicity in Sprague-Dawley rat assessed as reduced motor co-ordination at 10 to 2000 ug/kg, ip measured within 5 to 8 mins; assay type: organism-based; conditions: in vivo; method in brief: as §2
Rattus norvegicus [12] = test: Toxicity in Sprague-Dawley rat assessed as subdued state at 10 to 2000 ug/kg, ip measured after 30 mins; assay type: organism-based; conditions: in vivo, 0.5 h; method in brief: as §2
Rattus norvegicus [13] = test: Toxicity in Sprague-Dawley rat assessed as exploratory behavior at 10 to 2000 ug/kg, ip measured after 30 mins; assay type: organism-based; conditions: in vivo, 0.5 h
Rattus norvegicus [14] = test: Toxicity in Sprague-Dawley rat assessed as increase in body temperature at 10 to 2000 ug/kg, ip measured after 30 mins; assay type: organism-based; conditions: in vivo, 0.5 h
Rattus norvegicus [15] = test: Antihypertensive activity in Wistar rat assessed as inhibition of methoxamine-induced change in heart rate at 0.1 mg/kg, iv administered 10 mins after 20 ug/kg/min methoxamine challenge; assay type: functional, organism-based; set-up: dose 0.1 mg/kg; method in brief: as §1

Compound | Ki [1] | Activity (Rattus norvegicus [2]) | Activity (Rattus norvegicus [3]) | Activity (Rattus norvegicus [4]) | Activity (Rattus norvegicus [5]) | Activity (Rattus norvegicus [6]) | Activity (Rattus norvegicus [7]) | Activity (Rattus norvegicus [8]) | Activity (Rattus norvegicus [9]) | Activity (Rattus norvegicus [10]) | Activity (Rattus norvegicus [11]) | Activity (Rattus norvegicus [12]) | Activity (Rattus norvegicus [13]) | Activity (Rattus norvegicus [14]) | Activity (Rattus norvegicus [15])
Cl.Clc1cccc2cnn(CC3=NCCN3)c12 | 14.1 nM | -47.7 mmHg | inactive | Active | Active | inactive | inactive | Active | Active | Toxic | Toxic | Non-toxic | Non-toxic | Toxic | inactive
Cc1cccc2cnn(CC3=NCCN3)c12.Cl | 101 nM |  |  |  |  |  |  |  |  |  |  |  |  |  | 
Cl.c1ccc2c(c1)cnn2CC1=NCCN1 | 272 nM |  |  |  |  |  |  |  |  |  |  |  |  |  | 
